# Measured values reported in ChEMBL document CHEMBL1158358, “Synthesis, antimicrobial and cytotoxic activities of some 5-arylidene-4-thioxo-thiazolidine-2-ones” (Eur J Med Chem, 2009).
# Columns and labels:
# Format in all cases: functional
# Pseudomonas aeruginosa = test: Antimicrobial activity against Pseudomonas aeruginosa UFPEDA 39 at 300 ug/disk after 24 hrs by disk diffusion method; conditions: UFPEDA 39, 24 h, read-out: IZ
# Outline: (§1)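 Preliminary screen by disk diffusion. Paper disks (6 mm) holding 300 µg of compound were placed on agar plates inoculated with a standardized microbial suspension. DMSO-only disks served as negative controls. A mean inhibition zone below 7 mm was scored as no sensitivity. Values are means, n = 3.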
# Staphylococcus [1] = test: Antimicrobial activity against coagulase-negative Staphylococcus H.A.M. 278 isolate after 20 hrs by twofold serial dilution technique; conditions: H.A.M. 278, 20 h
# Outline: (§2)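 MIC was determined by twofold serial dilution. Bacteria were tested in plates at 10⁵ CFU/plate and read after 20 h. C. albicans was tested in tubes at 10³ CFU/tube and read after 48 h. All incubations were at 35 °C. Medium plus DMSO served as the negative control.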
# Staphylococcus aureus [2] = test: Antimicrobial activity against Staphylococcus aureus UFPEDA 01 after 20 hrs by twofold serial dilution technique; conditions: UFPEDA 01, 20 h
# Outline: (§3)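 Twofold serial dilution MIC in agar plates against Gram-positive strains and multidrug-resistant clinical isolates. Inoculum applied was 10⁵ CFU/plate. Plates with culture medium plus DMSO served as negative control. MIC was read after incubation at 35 °C for 20 h.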
# Staphylococcus aureus [3] = test: Antimicrobial activity against multidrug-resistant Staphylococcus aureus H.C. 20794 isolate after 20 hrs by twofold serial dilution technique; conditions: H.C. 20794, 20 h; outline: as §3
# HEp-2 [4] = test: Cytotoxicity against human Hep2 cells at 2.5 ug/mL after 72 hrs by MTT assay; conditions: HEp-2, 72 h, read-out: GI
# Outline: (§4)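 MTT antiproliferative assay. Cells were diluted to 10⁵ cells/mL in 96-well plates and preincubated for 24 h at 37 °C in humid 5% CO₂. Compounds or vincristine (reference) were then added. Formazan was dissolved and OD read at 540 nm, compared with medium-only control cells. Run in triplicate.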
# Staphylococcus [5] = test: Antimicrobial activity against coagulase-negative Staphylococcus H.A.M. 338 isolate after 20 hrs by twofold serial dilution technique; conditions: H.A.M. 338, 20 h; outline: as §2
# [6] = test system: Mycolicibacterium smegmatis; test: Antimicrobial activity against Mycobacterium smegmatis UFPEDA 71 after 20 hrs by twofold serial dilution technique; conditions: UFPEDA 71, 20 h; outline: as §2
# NCI-H292 [7] = test: Cytotoxicity against human NCI-H292 cells at 2.5 ug/mL after 72 hrs by MTT assay; conditions: NCI-H292, 72 h, read-out: GI; outline: as §4
# Staphylococcus aureus [8] = test: Antimicrobial activity against multidrug-resistant Staphylococcus aureus H.C. 20905 isolate after 20 hrs by twofold serial dilution technique; conditions: H.C. 20905, 20 h; outline: as §3
# Enterococcus faecalis [9] = test: Antimicrobial activity against multidrug-resistant Enterococcus faecalis H.C. 24708 isolate after 20 hrs by twofold serial dilution technique; conditions: H.C. 24708, 20 h; outline: as §3
# NCI-H292 [10] = test: Cytotoxicity against human NCI-H292 cells at 5 ug/mL after 72 hrs by MTT assay; conditions: NCI-H292, 72 h, read-out: GI; outline: as §4
# Staphylococcus aureus [11] = test: Antimicrobial activity against multidrug-resistant Staphylococcus aureus H.C. 20489 isolate after 20 hrs by twofold serial dilution technique; conditions: H.C. 20489, 20 h; outline: as §3
# [12] = test system: Mycolicibacterium smegmatis; test: Antimicrobial activity against Mycobacterium smegmatis UFPEDA 71 at 300 ug/disk after 24 hrs by disk diffusion method; conditions: UFPEDA 71, 24 h, read-out: IZ; outline: as §1
# NCI-H292 [13] = test: Cytotoxicity against human NCI-H292 cells at 1.25 ug/mL after 72 hrs by MTT assay; conditions: NCI-H292, 72 h, read-out: GI; outline: as §4
# Staphylococcus aureus [14] = test: Antimicrobial activity against multidrug-resistant Staphylococcus aureus H.C. 21141 isolate after 20 hrs by twofold serial dilution technique; conditions: H.C. 21141, 20 h; outline: as §3
# NCI-H292 [15] = test: Cytotoxicity against human NCI-H292 cells at 10 ug/mL after 72 hrs by MTT assay; conditions: NCI-H292, 72 h, read-out: GI; outline: as §4
# Bacillus subtilis [16] = test: Antimicrobial activity against Bacillus subtilis UFPEDA 16 after 20 hrs by twofold serial dilution technique; conditions: UFPEDA 16, 20 h; outline: as §2
# Enterococcus faecalis [17] = test: Antimicrobial activity against multidrug-resistant Enterococcus faecalis H.C. 21944 isolate after 20 hrs by twofold serial dilution technique; conditions: H.C. 21944, 20 h; outline: as §3
# Bacillus subtilis [18] = test: Antimicrobial activity against Bacillus subtilis UFPEDA 16 at 300 ug/disk after 24 hrs by disk diffusion method; conditions: UFPEDA 16, 24 h, read-out: IZ; outline: as §1
# HEp-2 [19] = test: Cytotoxicity against human Hep2 cells at 10 ug/mL after 72 hrs by MTT assay; conditions: HEp-2, 72 h, read-out: GI; outline: as §4
# Enterococcus faecalis [20] = test: Antimicrobial activity against multidrug-resistant Enterococcus faecalis H.C. 24962 isolate after 20 hrs by twofold serial dilution technique; conditions: H.C. 24962, 20 h; outline: as §3
# Enterococcus faecalis [21] = test: Antimicrobial activity against multidrug-resistant Enterococcus faecalis H.C. 21752 isolate after 20 hrs by twofold serial dilution technique; conditions: H.C. 21752, 20 h; outline: as §3
# Escherichia coli = test: Antimicrobial activity against Escherichia coli UFPEDA 224 at 300 ug/disk after 24 hrs by disk diffusion method; conditions: UFPEDA 224, 24 h, read-out: IZ; outline: as §1
# Serratia marcescens = test: Antimicrobial activity against Serratia marcescens UFPEDA 398 at 300 ug/disk after 24 hrs by disk diffusion method; conditions: UFPEDA 398, 24 h, read-out: IZ; outline: as §1
# Staphylococcus aureus [22] = test: Antimicrobial activity against Staphylococcus aureus UFPEDA 01 at 300 ug/disk after 24 hrs by disk diffusion method; conditions: UFPEDA 01, 24 h, read-out: IZ; outline: as §1
# Enterococcus faecalis [23] = test: Antimicrobial activity against Enterococcus faecalis UFPEDA 138 after 20 hrs by twofold serial dilution technique; conditions: UFPEDA 138, 20 h; outline: as §2
# Staphylococcus aureus [24] = test: Antimicrobial activity against multidrug-resistant Staphylococcus aureus H.C. 20981 isolate after 20 hrs by twofold serial dilution technique; conditions: H.C. 20981, 20 h; outline: as §3
# Micrococcus luteus [25] = test: Antimicrobial activity against Micrococcus luteus UFPEDA 06 at 300 ug/disk after 24 hrs by disk diffusion method; conditions: UFPEDA 06, 24 h, read-out: IZ; outline: as §1
# Candida albicans [26] = test: Antimicrobial activity against Candida albicans UFPEDA 1007 after 48 hrs by twofold serial dilution technique; conditions: UFPEDA 1007, 48 h; outline: as §2
# HEp-2 [27] = test: Cytotoxicity against human Hep2 cells at 5 ug/mL after 72 hrs by MTT assay; conditions: HEp-2, 72 h, read-out: GI; outline: as §4
# Enterococcus faecalis [28] = test: Antimicrobial activity against Enterococcus faecalis UFPEDA 138 at 300 ug/disk after 24 hrs by disk diffusion method; conditions: UFPEDA 138, 24 h, read-out: IZ; outline: as §1
# Candida albicans [29] = test: Antimicrobial activity against Candida albicans UFPEDA 1007 at 300 ug/disk after 48 hrs by disk diffusion method; conditions: UFPEDA 1007, 48 h, read-out: IZ; outline: as §1
# Micrococcus luteus [30] = test: Antimicrobial activity against Micrococcus luteus UFPEDA 06 after 20 hrs by twofold serial dilution technique; conditions: UFPEDA 06, 20 h; outline: as §2
# HEp-2 [31] = test: Cytotoxicity against human Hep2 cells at 1.25 ug/mL after 72 hrs by MTT assay; conditions: HEp-2, 72 h, read-out: GI; outline: as §4
# Staphylococcus aureus [32] = test: Antimicrobial activity against multidrug-resistant Staphylococcus aureus H.C. 21036 isolate after 20 hrs by twofold serial dilution technique; conditions: H.C. 21036, 20 h; outline: as §3
Compound,zone of inhibition at 300 µg/disc (Pseudomonas aeruginosa),MIC (Staphylococcus [1]),MIC (Staphylococcus aureus [2]),MIC (Staphylococcus aureus [3]),inhibition of growth at 2.5 µg/mL (HEp-2 [4]),MIC (Staphylococcus [5]),MIC [6],inhibition of growth at 2.5 µg/mL (NCI-H292 [7]),MIC (Staphylococcus aureus [8]),MIC (Enterococcus faecalis [9]),inhibition of growth at 5 µg/mL (NCI-H292 [10]),MIC (Staphylococcus aureus [11]),zone of inhibition at 300 µg/disc [12],inhibition of growth at 1.25 µg/mL (NCI-H292 [13]),MIC (Staphylococcus aureus [14]),inhibition of growth at 10 µg/mL (NCI-H292 [15]),MIC (Bacillus subtilis [16]),MIC (Enterococcus faecalis [17]),zone of inhibition at 300 µg/disc (Bacillus subtilis [18]),inhibition of growth at 10 µg/mL (HEp-2 [19]),also measured
O=C1NC(=S)/C(=C/c2ccc(Cl)cc2Cl)S1,< 7 mm,4 µg/mL,2 µg/mL,2 µg/mL,15.3%,2 µg/mL,4 µg/mL,14.7%,2 µg/mL,8 µg/mL,29.3%,2 µg/mL,19 mm,12.1%,4 µg/mL,38.4%,2 µg/mL,4 µg/mL,24 mm,24.8%,MIC (Enterococcus faecalis [20]): 8 µg/mL; MIC (Enterococcus faecalis [21]): 4 µg/mL; zone of inhibition at 300 µg/disc (Escherichia coli): < 7 mm; zone of inhibition at 300 µg/disc (Serratia marcescens): < 7 mm; zone of inhibition at 300 µg/disc (Staphylococcus aureus [22]): 23 mm; MIC (Enterococcus faecalis [23]): 16 µg/mL; MIC (Staphylococcus aureus [24]): 2 µg/mL; zone of inhibition at 300 µg/disc (Micrococcus luteus [25]): 24 mm; MIC (Candida albicans [26]): 32 µg/mL; inhibition of growth at 5 µg/mL (HEp-2 [27]): 20%; zone of inhibition at 300 µg/disc (Enterococcus faecalis [28]): 18 mm; zone of inhibition at 300 µg/disc (Candida albicans [29]): 15 mm; MIC (Micrococcus luteus [30]): 8 µg/mL; inhibition of growth at 1.25 µg/mL (HEp-2 [31]): 6.83%; MIC (Staphylococcus aureus [32]): 8 µg/mL
O=C1NC(=S)/C(=C/c2ccccc2Br)S1,< 7 mm,2 µg/mL,4 µg/mL,4 µg/mL,10.3%,16 µg/mL,32 µg/mL,16.2%,4 µg/mL,16 µg/mL,22.9%,4 µg/mL,21 mm,13.3%,16 µg/mL,36.9%,8 µg/mL,16 µg/mL,19 mm,21.2%,MIC (Enterococcus faecalis [20]): 16 µg/mL; MIC (Enterococcus faecalis [21]): 8 µg/mL; zone of inhibition at 300 µg/disc (Escherichia coli): < 7 mm; zone of inhibition at 300 µg/disc (Serratia marcescens): < 7 mm; zone of inhibition at 300 µg/disc (Staphylococcus aureus [22]): 25 mm; MIC (Enterococcus faecalis [23]): 32 µg/mL; MIC (Staphylococcus aureus [24]): 4 µg/mL; zone of inhibition at 300 µg/disc (Micrococcus luteus [25]): 18 mm; MIC (Candida albicans [26]): 32 µg/mL; inhibition of growth at 5 µg/mL (HEp-2 [27]): 16.2%; zone of inhibition at 300 µg/disc (Enterococcus faecalis [28]): 19 mm; zone of inhibition at 300 µg/disc (Candida albicans [29]): 13 mm; MIC (Micrococcus luteus [30]): 16 µg/mL; inhibition of growth at 1.25 µg/mL (HEp-2 [31]): 3.14%; MIC (Staphylococcus aureus [32]): 4 µg/mL
O=C1NC(=S)/C(=C/c2ccc(Cl)c(Cl)c2)S1,< 7 mm,4 µg/mL,4 µg/mL,2 µg/mL,5.03%,2 µg/mL,32 µg/mL,19.4%,4 µg/mL,16 µg/mL,35.8%,2 µg/mL,20 mm,9.18%,2 µg/mL,43.3%,4 µg/mL,4 µg/mL,27 mm,16.4%,MIC (Enterococcus faecalis [20]): 16 µg/mL; MIC (Enterococcus faecalis [21]): 8 µg/mL; zone of inhibition at 300 µg/disc (Escherichia coli): < 7 mm; zone of inhibition at 300 µg/disc (Serratia marcescens): < 7 mm; zone of inhibition at 300 µg/disc (Staphylococcus aureus [22]): 25 mm; MIC (Enterococcus faecalis [23]): 8 µg/mL; MIC (Staphylococcus aureus [24]): 2 µg/mL; zone of inhibition at 300 µg/disc (Micrococcus luteus [25]): 27 mm; MIC (Candida albicans [26]): 32 µg/mL; inhibition of growth at 5 µg/mL (HEp-2 [27]): 11%; zone of inhibition at 300 µg/disc (Enterococcus faecalis [28]): 20 mm; zone of inhibition at 300 µg/disc (Candida albicans [29]): 14 mm; MIC (Micrococcus luteus [30]): 4 µg/mL; inhibition of growth at 1.25 µg/mL (HEp-2 [31]): -5.45%; MIC (Staphylococcus aureus [32]): 4 µg/mL
